For 31 molecules, IC50 and Ratio results are on record in ChEMBL document CHEMBL1128444 (J Med Chem, 1995).

Experiment [1] deals with Sodium-dependent dopamine transporter (Rattus norvegicus, UniProt P23977). Briefly: Binding affinity at the Dopamine transporter in rat striata by inhibition of 0.5 nM [3H]WIN-35428 binding.
Experiment [2] deals with Norepinephrine transporter (Rattus norvegicus, UniProt Q9WTR4). Nature of the experiment: Binding affinity at the Norepinephrine transporter in rat frontal cortex by inhibition of 0.5 nM [3H]nisoxetine binding. In kind it is tissue-based.
Experiment [3] has as its target Sodium-dependent serotonin transporter (Rattus norvegicus, UniProt P31652). Nature of the experiment: Binding affinity at the Serotonin transporter in rat midbrain by inhibition of 0.5 nM [3H]-paroxetine binding. The class given is tissue-based.
For experiment [4], the target named is Monoamine transporters; Norepininephrine & dopamine (Rattus norvegicus) (UniProt P23977+Q9WTR4). Nature of the experiment: Ratio of IC50 value against NE to that of DA transporters. The class given is protein assay. The gist of the method: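 Competition binding against 0.5 nM [3H]WIN 35,428 (DA transporter) or 0.5 nM [3H]nisoxetine (NE transporter). The IC50 is the mean ± standard error of three or four experiments, each run in triplicate. Selectivity ratios are NE/DA or 5-HT/DA quotients of the IC50 values.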

Experiment [5] has as its target Monoamine transporters; serotonin & dopamine (Rattus norvegicus) (UniProt P31652+P23977). Nature of the experiment: Ratio of IC50 value against Serotonin transporter to that of dopamine transporter. The class given is protein assay.

What is called IC50 is the concentration at which inhibition is half-maximal. Low values mean higher potency, high ones lower potency.

The structures appear in SMILES notation.

Sequence of Sodium-dependent serotonin transporter (P31652 whole entry): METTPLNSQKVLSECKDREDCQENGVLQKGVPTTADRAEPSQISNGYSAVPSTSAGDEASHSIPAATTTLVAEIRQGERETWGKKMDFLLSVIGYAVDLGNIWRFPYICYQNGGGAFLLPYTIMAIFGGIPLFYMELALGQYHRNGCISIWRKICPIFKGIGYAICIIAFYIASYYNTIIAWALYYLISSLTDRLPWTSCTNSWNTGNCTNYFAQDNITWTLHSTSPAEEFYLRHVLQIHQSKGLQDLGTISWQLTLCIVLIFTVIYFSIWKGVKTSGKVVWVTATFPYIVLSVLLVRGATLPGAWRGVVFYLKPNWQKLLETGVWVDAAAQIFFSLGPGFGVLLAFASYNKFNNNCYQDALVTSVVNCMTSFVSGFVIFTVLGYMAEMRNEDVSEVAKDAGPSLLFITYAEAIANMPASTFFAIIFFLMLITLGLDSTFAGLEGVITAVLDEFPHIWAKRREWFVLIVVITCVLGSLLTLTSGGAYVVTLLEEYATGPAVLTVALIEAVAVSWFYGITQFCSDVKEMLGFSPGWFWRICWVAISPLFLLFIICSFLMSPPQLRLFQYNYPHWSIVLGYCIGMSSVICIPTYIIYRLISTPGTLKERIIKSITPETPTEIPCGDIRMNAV
Sequence of Sodium-dependent dopamine transporter (P23977 whole entry): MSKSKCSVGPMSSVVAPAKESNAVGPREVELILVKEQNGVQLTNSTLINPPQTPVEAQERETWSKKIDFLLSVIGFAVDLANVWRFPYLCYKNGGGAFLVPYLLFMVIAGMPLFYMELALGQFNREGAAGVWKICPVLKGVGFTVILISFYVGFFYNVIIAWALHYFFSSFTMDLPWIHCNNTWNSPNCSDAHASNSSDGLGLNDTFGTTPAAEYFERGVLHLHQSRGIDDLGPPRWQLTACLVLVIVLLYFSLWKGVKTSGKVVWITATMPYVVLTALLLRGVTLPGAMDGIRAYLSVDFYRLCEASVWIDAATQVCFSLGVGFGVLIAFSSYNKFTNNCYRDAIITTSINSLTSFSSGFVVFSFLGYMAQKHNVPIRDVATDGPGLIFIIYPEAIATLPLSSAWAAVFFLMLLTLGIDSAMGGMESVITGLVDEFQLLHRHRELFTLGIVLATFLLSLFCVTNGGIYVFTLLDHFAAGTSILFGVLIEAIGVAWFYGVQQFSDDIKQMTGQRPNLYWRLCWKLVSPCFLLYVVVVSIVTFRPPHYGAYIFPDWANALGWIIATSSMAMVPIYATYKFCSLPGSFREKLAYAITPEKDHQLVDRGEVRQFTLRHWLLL
Sequence of Monoamine transporters; serotonin & dopamine (Rattus norvegicus) (P23977 whole entry, looked up): as the sequence (P23977 whole entry) above
Sequence of Monoamine transporters; serotonin & dopamine (Rattus norvegicus) (P31652 whole entry, looked up): as the sequence (P31652 whole entry) above
Sequence of Norepinephrine transporter (Q9WTR4 whole entry): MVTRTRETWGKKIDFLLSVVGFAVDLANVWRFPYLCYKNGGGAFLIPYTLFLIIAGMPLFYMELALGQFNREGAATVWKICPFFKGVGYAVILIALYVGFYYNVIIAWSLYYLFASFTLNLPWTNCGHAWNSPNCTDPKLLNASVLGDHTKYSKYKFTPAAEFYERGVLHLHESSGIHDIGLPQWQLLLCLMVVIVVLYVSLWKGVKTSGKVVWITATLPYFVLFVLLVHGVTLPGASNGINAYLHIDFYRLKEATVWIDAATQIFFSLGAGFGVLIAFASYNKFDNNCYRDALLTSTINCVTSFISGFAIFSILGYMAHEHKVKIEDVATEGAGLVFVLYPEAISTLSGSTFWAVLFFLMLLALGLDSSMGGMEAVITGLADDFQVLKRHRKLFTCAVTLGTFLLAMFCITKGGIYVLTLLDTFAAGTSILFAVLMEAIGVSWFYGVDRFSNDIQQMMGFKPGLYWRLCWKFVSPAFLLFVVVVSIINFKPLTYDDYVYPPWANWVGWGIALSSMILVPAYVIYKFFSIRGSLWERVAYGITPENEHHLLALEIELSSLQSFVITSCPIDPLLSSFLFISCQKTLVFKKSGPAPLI

As to `CN1C2CCC1C(C(=O)Oc1ccccc1)C(c1ccccc1)C2` (stereo not drawn), the results for the IC50 in experiment [1], in experiment [2] and in experiment [3] were 76.7 nM, 19300 nM and 106000 nM, respectively. The Ratio amounted to 251 in experiment [4] and 1380 in experiment [5].

Turning to `CC(C)OC(=O)C1C(OC(=O)c2ccccc2)CC2CCC1N2C` (stereo not drawn), the IC50 in experiment [2] is 30300 nM; in experiment [3] it was 25200 nM.

In the case of `COC(=O)C1C(c2ccc(Cl)c(Cl)c2)CC2CCC1N2C` (stereo not drawn), the IC50 in experiment [1] is 0.79 nM; in experiment [2], 18 nM; in experiment [3], 3.13 nM. Besides, the Ratio in experiment [5] is 4.

As to `Cc1ccc(C2CC3CCC(C2C(=O)OC2CCCC2)N3C)cc1` (stereo not drawn), the IC50 in experiment [1] amounted to 17.8 nM; in experiment [2] it was 2630 nM; in experiment [3] it was 485 nM. Besides, the Ratio was 148 in experiment [4] and 27 in experiment [5].

Take `Cc1ccccc1OC(=O)C1C(c2ccc(Cl)cc2)CC2CCC1N2C` (stereo not drawn): the IC50 in experiment [1] came out at 3.91 nM; in experiment [2], 4780 nM. Moreover, the Ratio in experiment [4] came to 1220; in experiment [5], 965.

As to `COc1ccc(OC(=O)C2C(c3ccc(C)cc3)CC3CCC2N3C)cc1` (stereo not drawn), the IC50 in experiment [1] is 95.6 nM; in experiment [2], 3150 nM; in experiment [3] it was 82300 nM. For the same molecule, the Ratio in experiment [4] worked out at 33; in experiment [5], 861.

For `CN1C2CCC1C(C(=O)N1CCOCC1)C(c1ccc(Cl)cc1)C2` (stereo not drawn), the IC50 in experiment [1] amounted to 2.9 nM; in experiment [2], 8550 nM; in experiment [3], 88800 nM. Further, the Ratio in experiment [4] is 2950; in experiment [5], 30600.

With `CCOC(=O)C1C(OC(=O)c2ccccc2)CC2CCC1N2C` (stereo not drawn), the results for the IC50 in experiment [1], in experiment [2] and in experiment [3] were 195 nM, 10000 nM and 5800 nM, respectively. In addition, the Ratio in experiment [4] stood at 51; in experiment [5], 30.

In the case of `Cc1ccc(OC(=O)C2C(c3ccc(Cl)cc3)CC3CCC2N3C)cc1` (stereo not drawn), the values for the IC50 in experiment [1] and in experiment [2] were 27.4 nM and 1280 nM, respectively. Also, the values for the Ratio in experiment [4] and in experiment [5] were 45 and 44, respectively.

Regarding `CN1C2CCC1C(C(=O)OCCCc1ccccc1)C(OC(=O)c1ccccc1)C2` (stereo not drawn), the IC50 turned out to be 147 nM in experiment [1], 4890 nM in experiment [2] and 374 nM in experiment [3]. For the same molecule, the Ratio in experiment [4] turned out to be 33; in experiment [5] it was 2.5.

For the molecule `CC(C)OC(=O)C1C(c2ccccc2)CC2CCC1N2C` (stereo not drawn), the half-maximal inhibitory concentration (IC50) in experiment [1] stood at 85.1 nM; in experiment [2], 32000 nM; in experiment [3], 23100 nM. The figures for the Ratio in experiment [4] and in experiment [5] were 377 and 272, respectively.

For `CN(C)C(=O)C1C(OC(=O)c2ccccc2)CC2CCC1N2C` (stereo not drawn), the 50% inhibitory concentration (IC50) worked out at 127 nM in experiment [1], 7330 nM in experiment [2] and 144000 nM in experiment [3]. Also, the results for the Ratio in experiment [4] and in experiment [5] were 58 and 1130, respectively.

As to `CN1C2CCC1C(C(=O)N1CCCO1)C(c1ccc(Cl)cc1)C2` (stereo not drawn), the IC50 in experiment [1] was 1.47 nM; in experiment [2] it was 1080 nM; in experiment [3], 2470 nM. The Ratio in experiment [4] turned out to be 736; in experiment [5], 1680.

Consider `CN1C2CCC1C(C(=O)OCc1ccccc1)C(OC(=O)c1ccccc1)C2` (stereo not drawn), for which the concentration for half-maximal inhibition (IC50) in experiment [1] turned out to be 257 nM; in experiment [2] it was 20800 nM; in experiment [3], 302 nM. Also, the Ratio came out at 81 in experiment [4] and 1.2 in experiment [5].

Turning to `CN1C2CCC1C(C(=O)N1CCCO1)C(c1ccc(I)cc1)C2` (stereo not drawn), the IC50 turned out to be 0.75 nM in experiment [1], 357 nM in experiment [2] and 130 nM in experiment [3]. In addition, the results for the Ratio in experiment [4] and in experiment [5] were 476 and 173, respectively.

As to `CONC(=O)C1C(c2ccc(Cl)cc2)CC2CCC1N2C` (stereo not drawn), the values for the IC50 in experiment [1], in experiment [2] and in experiment [3] were 10.7 nM, 9910 nM and 43700 nM, respectively. Moreover, the Ratio in experiment [4] amounted to 826; in experiment [5], 4080.

Consider `COC(=O)C1C(c2ccc(Br)cc2)CC2CCC1N2C` (stereo not drawn), for which the IC50 was found to be 1.69 nM in experiment [1] and 10.6 nM in experiment [3]. Further, the Ratio came out at 22 in experiment [4] and 6 in experiment [5].

With `CON(C)C(=O)C1C(c2ccc(I)cc2)CC2CCC1N2C` (stereo not drawn), the figures for the half-inhibitory concentration (IC50) in experiment [1], in experiment [2] and in experiment [3] were 1.08 nM, 103 nM and 73.9 nM, respectively. Besides, the figures for the Ratio in experiment [4] and in experiment [5] were 95 and 68, respectively.

Take `CNC(=O)C1C(c2ccc(Cl)cc2)CC2CCC1N2C` (stereo not drawn): the IC50 was determined as 12.4 nM in experiment [1], 1580 nM in experiment [2] and 1310 nM in experiment [3]. Also, the Ratio in experiment [4] was 128; in experiment [5] it was 106.

With `COC(=O)C1C(c2ccc(Cl)c(C)c2)CC2CCC1N2C` (stereo not drawn), the IC50 in experiment [1] came out at 0.81 nM; in experiment [2], 36.2 nM; in experiment [3], 10.5 nM. In addition, the Ratio in experiment [4] was found to be 45; in experiment [5] it was 13.

As to `CN1C2CCC1C(C(=O)N1CCCCC1)C(c1ccc(Cl)cc1)C2` (stereo not drawn), the IC50 in experiment [1] is 6.95 nM; in experiment [2], 1750 nM; in experiment [3], 3470 nM. In addition, the Ratio was 252 in experiment [4] and 499 in experiment [5].

For `CN1C2CCC1C(C(=O)OC1CC1)C(c1ccc(Cl)cc1)C2` (stereo not drawn), the IC50 is 0.96 nM in experiment [1] and 235 nM in experiment [2]. Further, the values for the Ratio in experiment [4] and in experiment [5] were 245 and 175, respectively.

`CCN(CC)C(=O)C1C(c2ccc(C)cc2)CC2CCC1N2C` (stereo not drawn): the IC50 came out at 24.7 nM in experiment [1], 6220 nM in experiment [2] and 33900 nM in experiment [3]. In addition, the figures for the Ratio in experiment [4] and in experiment [5] were 252 and 1370, respectively.

`CCC(CC)OC(=O)C1C(c2ccc(C)cc2)CC2CCC1N2C` (stereo not drawn): the IC50 in experiment [1] was 19.1 nM; in experiment [2], 3440 nM. The Ratio amounted to 180 in experiment [4] and 236 in experiment [5].

As to `CN1C2CCC1C(C(=O)Oc1ccc(I)cc1)C(c1ccc(Cl)cc1)C2` (stereo not drawn), the IC50 in experiment [1] came to 32.6 nM; in experiment [2], 968 nM; in experiment [3], 1230 nM. Further, the values for the Ratio in experiment [4] and in experiment [5] were 30 and 38, respectively.

Turning to `Cc1ccc(C2CC3CCC(C2C(=O)Oc2ccc(Cl)cc2)N3C)cc1` (stereo not drawn), the IC50 in experiment [1] was determined as 117 nM; in experiment [2] it was 9520 nM; in experiment [3], 42800 nM. Also, the Ratio in experiment [4] worked out at 81; in experiment [5], 366.

On to `CN(C)C(=O)C1C(c2ccc(Cl)cc2)CC2CCC1N2C` (stereo not drawn), for which the results for the IC50 in experiment [1], in experiment [2] and in experiment [3] were 1.38 nM, 942 nM and 1080 nM, respectively. The Ratio amounted to 683 in experiment [4] and 782 in experiment [5].

Regarding `Cc1ccc(C2CC3CCC(C2C(=O)Oc2ccccc2C)N3C)cc1` (stereo not drawn), the IC50 in experiment [1] was determined as 23.2 nM; in experiment [2], 25700 nM; in experiment [3], 11000 nM. For the same molecule, the Ratio is 1110 in experiment [4] and 476 in experiment [5].

Regarding `Cc1ccc(C2CC3CCC(C2C(=O)OC2CC2)N3C)cc1` (stereo not drawn), the IC50 in experiment [1] was found to be 1.68 nM; in experiment [2], 644 nM. The Ratio in experiment [4] came to 383; in experiment [5], 634.

`Cc1cccc(OC(=O)C2C(c3ccc(Cl)cc3)CC3CCC2N3C)c1` (stereo not drawn): the IC50 in experiment [1] came out at 9.37 nM; in experiment [2], 2740 nM. Further, the Ratio in experiment [4] was 293; in experiment [5], 230.

On to `Cc1ccc(C2CC3CCC(C2C(=O)Oc2cccc(C)c2)N3C)cc1` (stereo not drawn), for which the results for the IC50 in experiment [1] and in experiment [2] were 8.19 nM and 2140 nM, respectively. Further, the Ratio was 261 in experiment [4] and 639 in experiment [5].
